The test relates to integrin αIIbβ3 TM complex. Format: binding, Human. The following applies: ITC, 28 °C, same bicelles. An outline of the steps: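 β3 TM peptide (10 μM in cell) titrated with αIIb TM peptide in 10 s injections until saturation. Medium: 43 mM DHPC, 17 mM POPC, 25 mM sodium phosphate, pH 7.4, with 9 mM free DHPC. Heats of dilution of both peptides were subtracted. ΔH° and mole-fraction K_XY were fitted with 1:1 stoichiometry fixed. Peptide amounts were set by UV absorbance.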

Turning to “αIIb + β3: Human integrin αIIb(A958-P998) and β3(P685-F727) TM peptides incorporating β3(C687S), recombinantly produced; wild-type pair”, under “ΔG° = −RT ln KXY”, the “ΔG°” value was -4.84 ± 0.01 kcal/mol. For the same substance, for the setting “ΔS° = (ΔH° − ΔG°)/T”, the “TΔS°” value is -11.1 ± 0.1 kcal/mol.
